From ChEMBL document CHEMBL4354828, “Discovery of Taniborbactam (VNRX-5133): A Broad-Spectrum Serine- and Metallo-β-lactamase Inhibitor for Carbapenem-Resistant Bacterial Infections” (J Med Chem, 2020) come the findings set out here.

The test system of assay [1] is Staphylococcus aureus. The experiment in a line: Antibacterial activity against wild type Staphylococcus aureus ATCC 29213 after 16 to 20 hrs by CLSI-based microbroth dilution method. The assay is classed as functional. On the technique in general: In broth dilution the organism is exposed to a series of concentrations in liquid medium.
Assay [2] relates to Enterobacter cloacae. The experiment in a line: Antibacterial activity against Enterobacter cloacae 144200 expressing p99 AmpC after 16 to 20 hrs by CLSI-based microbroth dilution method. The class given is functional.
The test system of assay [3] is Escherichia coli. The experiment in a line: Antibacterial activity against wild type Escherichia coli ATCC 25922 after 16 to 20 hrs by CLSI-based microbroth dilution method. The class given is functional.
For assay [4], the system named is Escherichia coli. Nature of the assay: Antibacterial activity against Escherichia coli J53 expressing SHV5/ AmpC/TEM-1 after 16 to 20 hrs by CLSI-based microbroth dilution method. The class given is functional.
In assay [5] the test system is Staphylococcus aureus. Nature of the assay: Antibacterial activity against methicillin resistant Staphylococcus aureus 33591 after 16 to 20 hrs by CLSI-based microbroth dilution method. The assay is classed as functional.
The test system of assay [6] is Klebsiella pneumoniae. Nature of the assay: Antibacterial activity against wild type Klebsiella pneumoniae CI 09 after 16 to 20 hrs by CLSI-based microbroth dilution method. The assay is classed as functional.
The subject of assay [7] is Pseudomonas aeruginosa. Nature of the assay: Antibacterial activity against wild type Pseudomonas aeruginosa 27853 after 16 to 20 hrs by CLSI-based microbroth dilution method. The assay is classed as functional.
In the next assay the test system is Klebsiella aerogenes. Nature of the assay: Antibacterial activity against Enterobacter aerogenes 188548 expressing AmpC after 16 to 20 hrs by CLSI-based microbroth dilution method. The assay is classed as functional.
Assay [8] has as its system Klebsiella pneumoniae. The experiment in a line: Inhibition of VIM-1/VIM-2/VIM-4/NDM-1 in Klebsiella pneumoniae assessed as cefepime antibacterial activity at 4 ug/ml after 16 to 20 hrs by CLSI-based microbroth dilution method.
Assay [9] deals with Enterobacter cloacae. Nature of the assay: Inhibition of TEM/CTX-M/SHV/Cephalosporinase in Enterobacter cloacae CH23 assessed as cefepime antibacterial activity at 4 ug/ml after 16 to 20 hrs by CLSI-based microbroth dilution method (Rvb > […] ug/ml).
Assay [10] in a line: Inhibition of bacterial IMP-1 using nitrocefin as substrate preincubated for 15 mins followed by susbtrate addition and measured after 10 mins by spectrophotometric method. Also noted: species or system Bacteria.
Assay [11] is described as follows: Inhibition of bacterial NDM-1 using cefepime as substrate preincubated for 15 mins followed by susbtrate addition and measured after 10 mins by spectrophotometric method. Also noted: species or system Bacteria.
The subject of assay [12] is Pseudomonas aeruginosa. The experiment in a line: Inhibition of VIM-1/VIM-2/VIM-4/NDM-1 in Pseudomonas aeruginosa assessed as cefepime antibacterial activity at 4 ug/ml after 16 to 20 hrs by CLSI-based microbroth dilution method. The method in brief:
(§1)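 Panel of 14 clinical isolates expressing class B VIM- or NDM-type MBLs: E. coli (4), E. cloacae (2), K. pneumoniae (4), P. aeruginosa (1), A. baumannii (3).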

The test system of assay [13] is Escherichia coli. Nature of the assay: Inhibition of NDM in Escherichia coli CDC-0452 assessed as piperacillin antibacterial activity at 16 ug/ml after 16 to 20 hrs by CLSI-based microbroth dilution method (Rvb > […] ug/ml).
Assay [14] deals with Enterobacter cloacae. The experiment in a line: Inhibition of VIM-1/VIM-2/VIM-4/NDM-1 in Enterobacter cloacae assessed as cefepime antibacterial activity at 4 ug/ml after 16 to 20 hrs by CLSI-based microbroth dilution method. In outline:
as §1

In the next assay the test system is Acinetobacter baumannii. The experiment in a line: Inhibition of VIM-1/VIM-2/VIM-4/NDM-1 in Acinetobacter baumannii assessed as cefepime antibacterial activity at 4 ug/ml after 16 to 20 hrs by CLSI-based microbroth dilution method. In outline:
as §1

Assay [15] concerns Pseudomonas aeruginosa. Nature of the assay: Inhibition of VIM in Pseudomonas aeruginosa CDC-0457 assessed as meropenem antibacterial activity at 4 ug/ml after 16 to 20 hrs by CLSI-based microbroth dilution method.
The subject of assay [16] is Klebsiella pneumoniae ATCC BAA-1705. Nature of the assay: Inhibition of KPC-2 in Klebsiella pneumoniae ATCC BAA 1705 assessed as meropenem antibacterial activity at 4 ug/ml after 16 to 20 hrs by CLSI-based microbroth dilution method (reference value: […] ug/ml).
Assay [17] has as its system Escherichia coli. The experiment in a line: Inhibition of VIM-1/VIM-2/VIM-4/NDM-1 in Escherichia coli assessed as cefepime antibacterial activity at 4 ug/ml after 16 to 20 hrs by CLSI-based microbroth dilution method. The method in brief:
as §1

The subject of assay [18] is Pseudomonas aeruginosa. Nature of the assay: Inhibition of VIM in Pseudomonas aeruginosa CDC-0457 assessed as cefepime antibacterial activity at 8 ug/ml after 16 to 20 hrs by CLSI-based microbroth dilution method.
Assay [19] concerns Pseudomonas aeruginosa. Nature of the assay: Inhibition of KPC-2/PDC-42 in Pseudomonas aeruginosa CDC-0356 assessed as piperacillin antibacterial activity at 16 ug/ml after 16 to 20 hrs by CLSI-based microbroth dilution method (Rvb > […] ug/ml).
The nature of assay [20]: Inhibition of bacterial OXA-48 using nitrocefin as substrate preincubated for 15 mins followed by susbtrate addition and measured after 10 mins by spectrophotometric method. Also noted: species or system Bacteria.
Assay [21] in a line: Inhibition of bacterial KPC-2 using imipenem as substrate preincubated for 15 mins followed by susbtrate addition and measured after 10 mins by spectrophotometric method. The arrangement: species or system Bacteria.
The test system of assay [22] is Escherichia coli. Nature of the assay: Inhibition of NDM-1/CMY-6/OXA-1 in Escherichia coli CDC-0055 assessed as meropenem antibacterial activity at 4 ug/ml after 16 to 20 hrs by CLSI-based microbroth dilution method (reference value: […] ug/ml).
Assay [23] in a line: Inhibition of bacterial SHV-5 using cefotaxime as substrate preincubated for 15 mins followed by susbtrate addition and measured after 10 mins by spectrophotometric method. Also noted: species or system Bacteria.
Assay [24] has as its system Pseudomonas aeruginosa. The experiment in a line: Inhibition of KPC-2/PDC-42 in Pseudomonas aeruginosa CDC-0356 assessed as meropenem antibacterial activity at 4 ug/ml after 16 to 20 hrs by CLSI-based microbroth dilution method (reference value: […] ug/ml).
In assay [25] the test system is Pseudomonas aeruginosa. Nature of the assay: Inhibition of KPC-2/PDC-42 in Pseudomonas aeruginosa CDC-0356 assessed as cefepime antibacterial activity at 8 ug/ml after 16 to 20 hrs by CLSI-based microbroth dilution method (Rvb > […] ug/ml).
The subject of assay [26] is Klebsiella pneumoniae. Nature of the assay: Inhibition of TEM/CTX-M/SHV in Klebsiella pneumoniae 9032 assessed as cefepime antibacterial activity at 4 ug/ml after 16 to 20 hrs by CLSI-based microbroth dilution method (reference value: […] ug/ml).
Assay [27] in a line: Inhibition of bacterial CMY-2 using nitrocefin as substrate preincubated for 15 mins followed by susbtrate addition and measured after 10 mins by spectrophotometric method. The arrangement: species or system Bacteria.
Assay [28] has as its system Escherichia coli. The experiment in a line: Inhibition of NDM-1/CMY-6/OXA-1 in Escherichia coli CDC-0055 assessed as cefepime antibacterial activity at 8 ug/ml after 16 to 20 hrs by CLSI-based microbroth dilution method. The method in brief: (§2)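 MDR β-lactamase-producing Gram-negative clinical isolates. […] MIC was reported as the inhibitor concentration that restores the partner's antibacterial activity.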

Assay [29] concerns Escherichia coli. Nature of the assay: Inhibition of NDM in Escherichia coli CDC-0452 assessed as meropenem antibacterial activity at 4 ug/ml after 16 to 20 hrs by CLSI-based microbroth dilution method (reference value: […] ug/ml).
Assay [30] can be described thus: Inhibition of bacterial CTX-M-15 using cefotaxime as substrate preincubated for 15 mins followed by susbtrate addition and measured after 10 mins by spectrophotometric method. The arrangement: species or system Bacteria.
For assay [31], the system named is Escherichia coli. Nature of the assay: Inhibition of TEM/CTX-M/SHV/Cephalosporinase in Escherichia coli EC1552 assessed as cefepime antibacterial activity at 4 ug/ml after 16 to 20 hrs by CLSI-based microbroth dilution method (reference value: […] ug/ml).
The nature of assay [32]: Inhibition of bacterial VIM-2 using nitrocefin as substrate preincubated for 15 mins followed by susbtrate addition and measured after 10 mins by spectrophotometric method. The arrangement: species or system Bacteria. The method in brief: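 Purified β-lactamase inhibition. IC50 values are the average of duplicates unless otherwise indicated.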
Assay [33] relates to Escherichia coli. Nature of the assay: Inhibition of NDM-1/CMY-6/OXA-1 in Escherichia coli CDC-0055 assessed as piperacillin antibacterial activity at 16 ug/ml after 16 to 20 hrs by CLSI-based microbroth dilution method. The method in brief: as §2

≈ marks a conversion by molar mass, not a printed value. Bounds are passed on as bounds.

As to `C[C@@H](O)[C@H]1C(=O)N2C(C(=O)O)=C(S[C@@H]3CN[C@H](C(=O)N(C)C)C3)[C@H](C)[C@H]12` [MEROPENEM], the MIC against Staphylococcus aureus [1] was determined as 0.06 µg/mL (≈ 0.156 µM); against Enterobacter cloacae [2], 0.25 µg/mL (≈ 0.652 µM); in the assay on Escherichia coli [3], 0.03 µg/mL (≈ 0.0782 µM); in the assay on Escherichia coli [4], 0.06 µg/mL (≈ 0.156 µM); in the assay with Staphylococcus aureus [5] it was 32 µg/mL (≈ 83.4 µM); in the assay with Klebsiella pneumoniae [6], 0.06 µg/mL (≈ 0.156 µM). The MIC against Pseudomonas aeruginosa [7] stood at 1 µg/mL (≈ 2.61 µM); in the assay with Klebsiella aerogenes, 2 µg/mL (≈ 5.22 µM).

`C[C@]1(Cn2ccnn2)[C@H](C(=O)O)N2C(=O)C[C@H]2S1(=O)=O` [TAZOBACTAM]: the MIC50 in the assay on Klebsiella pneumoniae [8], in the assay with Pseudomonas aeruginosa [12], in the assay with Enterobacter cloacae [14], in the assay on Acinetobacter baumannii and with Escherichia coli [17] was greater than 32 µg/mL each time. In addition, the MIC90 in the assay with Klebsiella pneumoniae [8], in the assay on Pseudomonas aeruginosa [12], with Enterobacter cloacae [14], with Acinetobacter baumannii and in the assay with Escherichia coli [17] was greater than 32 µg/mL throughout. Also, the MIC was greater than 16 µg/mL in the assay on Enterobacter cloacae [9]; greater than 16 µg/mL with Escherichia coli [13]; greater than 16 µg/mL with Pseudomonas aeruginosa [15]; 8 µg/mL (≈ 26.6 µM) in [16]; greater than 16 µg/mL in the assay with Pseudomonas aeruginosa [18]; greater than 16 µg/mL with Pseudomonas aeruginosa [19]. Besides, the MIC in the assay on Escherichia coli [22] is greater than 16 µg/mL; in the assay with Pseudomonas aeruginosa [24], greater than 16 µg/mL; in the assay on Pseudomonas aeruginosa [25], greater than 16 µg/mL; with Klebsiella pneumoniae [26], 4 µg/mL (≈ 13.3 µM); with Escherichia coli [28], greater than 16 µg/mL; in the assay on Escherichia coli [29], greater than 16 µg/mL. Besides, the values for the MIC in the assay on Escherichia coli [31] and with Escherichia coli [33] were 4 µg/mL (≈ 13.3 µM) and greater than 16 µg/mL, respectively. Moreover, the half-maximal inhibitory concentration (IC50) (as a rule, the concentration at which inhibition is half-maximal) in assay [10] is greater than 100 µM; in assay [11] it was greater than 100 µM; in [20] it was 550 nM; in assay [21] it was 1700 nM; in assay [23], 15 nM; in assay [27] it was 410 nM. Further, the values for the IC50 in assay [30] and in assay [32] were 1 nM and greater than 100 µM, respectively.
